# Measurements reported in ChEMBL document CHEMBL5724801, “EUbOPEN Chemogenomics Library - Multiplex” (2024).
# Where “and” joins values, the source holds several entries; their conditions need not be identical. Identical values can stand only once.
# Test system: HEK-293T
# Experiment: Multiplex assay against HEK293T
# Format: toxicity, cell-based
# Conditions: human
# How it was run: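 Live cells carried four stains from seeding: Hoechst33342, BioTracker Green Microtubule Cytoskeleton Dye, MitoTracker Red and Annexin V Alexa Fluor 680. They were imaged on a CQ1 microscope at 37°C and 5% CO2 after compound addition. Using CellPathfinder machine-learning gating, cells were split into Hoechst high-intensity objects or normal cells, normal cells into healthy, pyknosed or fragmented nuclei, and pyknosed cells into mitotic or apoptotic; tubulin, mitochondrial-mass and membrane-permeability phenotypes are per cents of healthy-nucleus cells.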
# [1] = 12 h, 1 µM, compound concentration 1 uM
# [2] = 12 h, 10 µM, compound concentration 10 uM
# [3] = 24 h, 1 µM, compound concentration 1 uM
# [4] = 24 h, 10 µM, compound concentration 10 uM
# [5] = 48 h, 1 µM, compound concentration 1 uM
# [6] = 48 h, 10 µM, compound concentration 10 uM
structure (smiles),measurement,setting,value
CN1CCC(C(=O)c2cccc(NC(=O)c3c(F)cc(F)cc3F)n2)CC1,Population Apoptotic (%),[1],32% and 52%
same,Population Fragmented Nuclei (%),[1],5%
same,Population Healthy Nuclei (%),[1],82%
same,Population Hoechst High Intensity Objects (%),[1],8% and 7%
same,Population Membrane Permeable-Phenotype (%),[1],0%
same,Population Mitochondria Different-Phenotype (%),[1],51% and 59%
same,Population Mitotic Cells (%),[1],67% and 47%
same,Population Normal (%),[1],91% and 92%
same,Population Pyknosed Nuclei (%),[1],11% and 12%
same,Population Tubulin-Different-Phenotype (%),[1],31% and 20%
same,Total Cell Count,[1],396 and 352
same,Population Apoptotic (%),[2],52% and 53%
same,Population Fragmented Nuclei (%),[2],6%
same,Population Healthy Nuclei (%),[2],80%
same,Population Hoechst High Intensity Objects (%),[2],8% and 10%
same,Population Membrane Permeable-Phenotype (%),[2],1% and 0%
same,Population Mitochondria Different-Phenotype (%),[2],55% and 77%
same,Population Mitotic Cells (%),[2],47% and 46%
same,Population Normal (%),[2],91% and 89%
same,Population Pyknosed Nuclei (%),[2],12% and 13%
same,Population Tubulin-Different-Phenotype (%),[2],50%
same,Total Cell Count,[2],445 and 401
same,Population Apoptotic (%),[3],26% and 42%
same,Population Fragmented Nuclei (%),[3],11% and 8%
same,Population Healthy Nuclei (%),[3],74% and 83%
same,Population Hoechst High Intensity Objects (%),[3],4% and 3%
same,Population Membrane Permeable-Phenotype (%),[3],0%
same,Population Mitochondria Different-Phenotype (%),[3],30% and 39%
same,Population Mitotic Cells (%),[3],73% and 57%
same,Population Normal (%),[3],95% and 96%
same,Population Pyknosed Nuclei (%),[3],13% and 7%
same,Population Tubulin-Different-Phenotype (%),[3],20% and 17%
same,Total Cell Count,[3],504 and 478
same,Population Apoptotic (%),[4],25% and 52%
same,Population Fragmented Nuclei (%),[4],10% and 8%
same,Population Healthy Nuclei (%),[4],76% and 81%
same,Population Hoechst High Intensity Objects (%),[4],6% and 8%
same,Population Membrane Permeable-Phenotype (%),[4],0%
same,Population Mitochondria Different-Phenotype (%),[4],48% and 64%
same,Population Mitotic Cells (%),[4],75% and 47%
same,Population Normal (%),[4],93% and 91%
same,Population Pyknosed Nuclei (%),[4],13% and 9%
same,Population Tubulin-Different-Phenotype (%),[4],41% and 34%
same,Total Cell Count,[4],583 and 467
same,Population Apoptotic (%),[5],22% and 34%
same,Population Fragmented Nuclei (%),[5],11% and 9%
same,Population Healthy Nuclei (%),[5],80% and 84%
same,Population Hoechst High Intensity Objects (%),[5],3%
same,Population Membrane Permeable-Phenotype (%),[5],1%
same,Population Mitochondria Different-Phenotype (%),[5],19% and 24%
same,Population Mitotic Cells (%),[5],77% and 65%
same,Population Normal (%),[5],96%
same,Population Pyknosed Nuclei (%),[5],7% and 5%
same,Population Tubulin-Different-Phenotype (%),[5],12% and 10%
same,Total Cell Count,[5],884 and 692
same,Population Apoptotic (%),[6],30% and 28%
same,Population Fragmented Nuclei (%),[6],13% and 10%
same,Population Healthy Nuclei (%),[6],79% and 81%
same,Population Hoechst High Intensity Objects (%),[6],4% and 7%
same,Population Membrane Permeable-Phenotype (%),[6],0%
same,Population Mitochondria Different-Phenotype (%),[6],35% and 42%
same,Population Mitotic Cells (%),[6],69% and 71%
same,Population Normal (%),[6],95% and 92%
same,Population Pyknosed Nuclei (%),[6],7%
same,Population Tubulin-Different-Phenotype (%),[6],23% and 25%
same,Total Cell Count,[6],803 and 671
CCc1nn2c(C)cc(C)nc2c1Cc1ccc(-c2nnc(C3CCNCC3)o2)cc1,Population Apoptotic (%),[1],35% and 51%
same,Population Fragmented Nuclei (%),[1],9% and 7%
same,Population Healthy Nuclei (%),[1],80% and 78%
same,Population Hoechst High Intensity Objects (%),[1],7% and 5%
same,Population Membrane Permeable-Phenotype (%),[1],0%
same,Population Mitochondria Different-Phenotype (%),[1],54% and 62%
same,Population Mitotic Cells (%),[1],64% and 48%
same,Population Normal (%),[1],92% and 94%
same,Population Pyknosed Nuclei (%),[1],10% and 13%
same,Population Tubulin-Different-Phenotype (%),[1],37% and 19%
same,Total Cell Count,[1],401 and 395
same,Population Apoptotic (%),[2],63% and 56%
same,Population Fragmented Nuclei (%),[2],6% and 4%
same,Population Healthy Nuclei (%),[2],68% and 78%
same,Population Hoechst High Intensity Objects (%),[2],11% and 12%
same,Population Membrane Permeable-Phenotype (%),[2],0%
same,Population Mitochondria Different-Phenotype (%),[2],85% and 86%
same,Population Mitotic Cells (%),[2],36% and 43%
same,Population Normal (%),[2],88% and 87%
same,Population Pyknosed Nuclei (%),[2],25% and 17%
same,Population Tubulin-Different-Phenotype (%),[2],65% and 48%
same,Total Cell Count,[2],319 and 293
same,Population Apoptotic (%),[3],44% and 34%
same,Population Fragmented Nuclei (%),[3],10% and 7%
same,Population Healthy Nuclei (%),[3],76% and 78%
same,Population Hoechst High Intensity Objects (%),[3],4% and 5%
same,Population Membrane Permeable-Phenotype (%),[3],0%
same,Population Mitochondria Different-Phenotype (%),[3],36% and 50%
same,Population Mitotic Cells (%),[3],55% and 65%
same,Population Normal (%),[3],95% and 94%
same,Population Pyknosed Nuclei (%),[3],13%
same,Population Tubulin-Different-Phenotype (%),[3],23% and 19%
same,Total Cell Count,[3],529 and 542
same,Population Apoptotic (%),[4],69% and 41%
same,Population Fragmented Nuclei (%),[4],11% and 10%
same,Population Healthy Nuclei (%),[4],72% and 77%
same,Population Hoechst High Intensity Objects (%),[4],5% and 7%
same,Population Membrane Permeable-Phenotype (%),[4],0%
same,Population Mitochondria Different-Phenotype (%),[4],73% and 78%
same,Population Mitotic Cells (%),[4],30% and 58%
same,Population Normal (%),[4],94% and 92%
same,Population Pyknosed Nuclei (%),[4],15% and 11%
same,Population Tubulin-Different-Phenotype (%),[4],50% and 45%
same,Total Cell Count,[4],448 and 389
same,Population Apoptotic (%),[5],28% and 32%
same,Population Fragmented Nuclei (%),[5],12% and 11%
same,Population Healthy Nuclei (%),[5],79% and 83%
same,Population Hoechst High Intensity Objects (%),[5],2% and 5%
same,Population Membrane Permeable-Phenotype (%),[5],0%
same,Population Mitochondria Different-Phenotype (%),[5],25% and 24%
same,Population Mitotic Cells (%),[5],71% and 67%
same,Population Normal (%),[5],97% and 94%
same,Population Pyknosed Nuclei (%),[5],8% and 5%
same,Population Tubulin-Different-Phenotype (%),[5],15% and 10%
same,Total Cell Count,[5],842 and 829
same,Population Apoptotic (%),[6],54% and 50%
same,Population Fragmented Nuclei (%),[6],14% and 12%
same,Population Healthy Nuclei (%),[6],72% and 80%
same,Population Hoechst High Intensity Objects (%),[6],4% and 3%
same,Population Membrane Permeable-Phenotype (%),[6],0%
same,Population Mitochondria Different-Phenotype (%),[6],59% and 56%
same,Population Mitotic Cells (%),[6],45% and 50%
same,Population Normal (%),[6],95% and 96%
same,Population Pyknosed Nuclei (%),[6],13% and 6%
same,Population Tubulin-Different-Phenotype (%),[6],32% and 26%
same,Total Cell Count,[6],517 and 607
N[C@](CC1c2ccccc2Oc2ccccc21)(C(=O)O)[C@H]1C[C@@H]1C(=O)O,Population Apoptotic (%),[1],38% and 54%
same,Population Fragmented Nuclei (%),[1],6% and 7%
same,Population Healthy Nuclei (%),[1],83% and 79%
same,Population Hoechst High Intensity Objects (%),[1],7% and 5%
same,Population Membrane Permeable-Phenotype (%),[1],0%
same,Population Mitochondria Different-Phenotype (%),[1],43% and 58%
same,Population Mitotic Cells (%),[1],61% and 45%
same,Population Normal (%),[1],92% and 94%
same,Population Pyknosed Nuclei (%),[1],10% and 12%
same,Population Tubulin-Different-Phenotype (%),[1],27% and 25%
same,Total Cell Count,[1],447 and 270
same,Population Apoptotic (%),[2],32%
same,Population Fragmented Nuclei (%),[2],9% and 4%
same,Population Healthy Nuclei (%),[2],78% and 81%
same,Population Hoechst High Intensity Objects (%),[2],8% and 7%
same,Population Membrane Permeable-Phenotype (%),[2],0%
same,Population Mitochondria Different-Phenotype (%),[2],40% and 66%
same,Population Mitotic Cells (%),[2],67%
same,Population Normal (%),[2],91% and 92%
same,Population Pyknosed Nuclei (%),[2],12% and 13%
same,Population Tubulin-Different-Phenotype (%),[2],23% and 31%
same,Total Cell Count,[2],381 and 382
same,Population Apoptotic (%),[3],21% and 38%
same,Population Fragmented Nuclei (%),[3],8% and 9%
same,Population Healthy Nuclei (%),[3],81% and 84%
same,Population Hoechst High Intensity Objects (%),[3],3% and 5%
same,Population Membrane Permeable-Phenotype (%),[3],1% and 0%
same,Population Mitochondria Different-Phenotype (%),[3],24% and 30%
same,Population Mitotic Cells (%),[3],78% and 61%
same,Population Normal (%),[3],96% and 94%
same,Population Pyknosed Nuclei (%),[3],10% and 6%
same,Population Tubulin-Different-Phenotype (%),[3],15% and 16%
same,Total Cell Count,[3],629 and 368
same,Population Apoptotic (%),[4],29% and 40%
same,Population Fragmented Nuclei (%),[4],10% and 6%
same,Population Healthy Nuclei (%),[4],79% and 82%
same,Population Hoechst High Intensity Objects (%),[4],5%
same,Population Membrane Permeable-Phenotype (%),[4],0%
same,Population Mitochondria Different-Phenotype (%),[4],30% and 41%
same,Population Mitotic Cells (%),[4],70% and 59%
same,Population Normal (%),[4],94%
same,Population Pyknosed Nuclei (%),[4],10% and 11%
same,Population Tubulin-Different-Phenotype (%),[4],17% and 16%
same,Total Cell Count,[4],510 and 471
same,Population Apoptotic (%),[5],12% and 17%
same,Population Fragmented Nuclei (%),[5],11% and 12%
same,Population Healthy Nuclei (%),[5],80% and 81%
same,Population Hoechst High Intensity Objects (%),[5],2% and 1%
same,Population Membrane Permeable-Phenotype (%),[5],2% and 0%
same,Population Mitochondria Different-Phenotype (%),[5],15% and 17%
same,Population Mitotic Cells (%),[5],87% and 82%
same,Population Normal (%),[5],97% and 98%
same,Population Pyknosed Nuclei (%),[5],7% and 6%
same,Population Tubulin-Different-Phenotype (%),[5],13% and 10%
same,Total Cell Count,[5],1040 and 654
same,Population Apoptotic (%),[6],28% and 42%
same,Population Fragmented Nuclei (%),[6],13%
same,Population Healthy Nuclei (%),[6],78% and 80%
same,Population Hoechst High Intensity Objects (%),[6],2% and 4%
same,Population Membrane Permeable-Phenotype (%),[6],0%
same,Population Mitochondria Different-Phenotype (%),[6],17% and 25%
same,Population Mitotic Cells (%),[6],71% and 57%
same,Population Normal (%),[6],97% and 95%
same,Population Pyknosed Nuclei (%),[6],8% and 6%
same,Population Tubulin-Different-Phenotype (%),[6],8% and 12%
same,Total Cell Count,[6],789 and 687
